Measurements: ChEMBL document CHEMBL1157554, “Biomimetic synthesis and anti-HIV activity of dimeric phloroglucinols” (Bioorg Med Chem, 2010)

Columns and labels:
[1] = Cytotoxicity against GFP expressing human CEM cells assessed as maximal non-toxic concentration after 48 to 72 hrs by MTT assay; assay type: cell-based, CCRF-CEM
How it was run: (§1)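 MTT assay on uninfected CEM-GFP cells seeded at 2 × 10⁴ cells/well. Samples were added at various concentrations, with untreated or vehicle-treated controls, and incubated 48–72 h. Formazan was solubilized and absorbance read at 540 nm. Non-toxic concentrations were carried into antiviral screening. CC50 was from triplicate determinations.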

[2] = system: Human immunodeficiency virus 1; assay: Antiviral activity against HIV1 NL4-3 infected in GFP expressing human CEM cells assessed as inhibition of viral p24 antigen production at non-toxic concentration after 7 days postinfection by ELISA; assay type: functional, CCRF-CEM
How it was run: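 CEM-GFP reporter T cells infected with HIV-1 NL4.3 at MOI 0.05 and cultured with samples at the highest non-toxic concentration. Virus production was measured in culture supernatant on day 7 post-infection by p24 antigen capture ELISA.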

[3] = system: Human immunodeficiency virus; assay: Inhibition of HIV reverse transcriptase at 25 ug/mL
[4] = system: Human immunodeficiency virus 1; assay: Antiviral activity against HIV1 NL4-3 infected in GFP expressing human CEM cells assessed as inhibition of viral infection measured after 9 days postinfection by microfluorometry; assay type: functional, organism-based; conditions: Human immunodeficiency virus 1, NL4-3, CCRF-CEM, 216 h
How it was run: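 CEM-GFP human CD4+ T cells, which carry an integrated LTR-driven GFP reporter, infected with HIV-1 NL4.3 at MOI 0.05. Cells were incubated with samples for up to 9 days post-infection. Infection was followed by GFP fluorescence microscopy, and screening inhibition was quantified by GFP microfluorometry. IC50 is the concentration giving 50% inhibition of infected cells (n = 3).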

[5] = Cytotoxicity against GFP expressing human CEM cells after 48 to 72 hrs by MTT assay; assay type: cell-based, CCRF-CEM; how it was run: as §1
[6] = target: Human immunodeficiency virus type 1 reverse transcriptase (Human immunodeficiency virus 1) (UniProt Q72547); assay: Inhibition of HIV1 reverse transcriptase at 20 ug/mL by EIA
[7] = target: Human immunodeficiency virus type 1 reverse transcriptase (Human immunodeficiency virus 1, UniProt Q72547); assay: Inhibition of HIV1 reverse transcriptase by EIA

Row | inhibition [3] | IC50 [4] | inhibition [6] | EC50 [7] | Compound | MNTC [1] | inhibition (INH) [2] | CC50 [5]
1 | – | – | – | – | CC(=O)c1c(O)c(C(C)=O)c(O)c(C(CCc2ccccc2)c2c(O)c(C(C)=O)c(O)c(C(C)=O)c2O)c1O | 1.87 µM | 16% | –
2 | 90% | – | – | – | COc1c(C)c(O)c(C(C)=O)c(O)c1Cc1c(O)c(CC=C(C)C)c(O)c(C(C)=O)c1O | – | – | –
3 | – | – | – | – | CC(C)CC(=O)c1c(O)c(C=O)c(O)c(C(c2ccccn2)c2c(O)c(C=O)c(O)c(C(=O)CC(C)C)c2O)c1O | 15.9 µM | 26.9% | –
4 | – | – | – | – | CCC(c1c(O)c(C(C)=O)c(O)c(C(C)=O)c1O)c1c(O)c(C(C)=O)c(O)c(C(C)=O)c1O | 2.17 µM | 17.5% | –
5 | – | – | – | – | CC(C)CC(=O)c1c(O)c(C=O)c(O)c(C(c2ccc(OCc3ccccc3)cc2)c2c(O)c(C=O)c(O)c(C(=O)CC(C)C)c2O)c1O | 7.46 µM | 0% | –
6 | – | – | – | – | CC(C)CC(=O)c1c(O)c(C(=O)CC(C)C)c(O)c(C(c2ccc(O)cc2)c2c(O)c(C(=O)CC(C)C)c(O)c(C(=O)CC(C)C)c2O)c1O | 1.45 µM | 15.6% | –
7 | – | – | – | – | CC(=O)c1c(O)c(C(C)=O)c(O)c(C(c2ccc(O)cc2)c2c(O)c(C(C)=O)c(O)c(C(C)=O)c2O)c1O | 14.3 µM | 56% | –
8 | – | 18.6 µM | 80.5% | 0.47 µM | CC(=O)c1c(O)c(C(C)=O)c(O)c(C(c2c(O)c(C(C)=O)c(O)c(C(C)=O)c2O)c2ccnc3ccccc23)c1O | 35.8 µM | 71.1% | 93.4 µM
9 | – | 4.09 µM | 0% | – | CC(=O)c1c(O)c(C(C)=O)c(O)c(C(c2c(O)c(C(C)=O)c(O)c(C(C)=O)c2O)C2CCCCC2)c1O | 9.73 µM | 78.5% | 58.9 µM
10 | – | – | – | – | CC(C)CC(=O)c1c(O)c(C(=O)CC(C)C)c(O)c(C(c2ccc3c(c2)OCO3)c2c(O)c(C(=O)CC(C)C)c(O)c(C(=O)CC(C)C)c2O)c1O | 2.77 µM | 13.9% | –
11 | – | – | – | – | CC(C)CC(=O)c1c(O)c(C(=O)CC(C)C)c(O)c(C(CCc2ccccc2)c2c(O)c(C(=O)CC(C)C)c(O)c(C(=O)CC(C)C)c2O)c1O | 0.71 µM | 15% | –
12 | – | 3.37 µM | 0% | – | CC(C)CC(=O)c1c(O)c(C(=O)CC(C)C)c(O)c(C(c2ccccn2)c2c(O)c(C(=O)CC(C)C)c(O)c(C(=O)CC(C)C)c2O)c1O | 7.39 µM | 64.7% | 38.1 µM
13 | – | – | – | – | CC(C)CC(=O)c1c(O)c(C(=O)CC(C)C)c(O)c(C(c2ccco2)c2c(O)c(C(=O)CC(C)C)c(O)c(C(=O)CC(C)C)c2O)c1O | 3.75 µM | 56.8% | –
14 | – | – | – | – | CC(=O)c1c(O)c(Cc2c(O)c(C(C)=O)c(O)c(C(C)=O)c2O)c(O)c(C(C)=O)c1O | 0.23 µM | 0% | –
15 | – | – | – | – | CC(C)CC(=O)c1c(O)c(C=O)c(O)c(Cc2c(O)c(C=O)c(O)c(C(=O)CC(C)C)c2O)c1O | 4.1 µM | 0% | –
16 | – | 2.71 µM | 87.8% | 1.03 µM | CC(C)CC(=O)c1c(O)c(C(=O)CC(C)C)c(O)c(C(c2ccc(OCc3ccccc3)cc2)c2c(O)c(C(=O)CC(C)C)c(O)c(C(=O)CC(C)C)c2O)c1O | 5.75 µM | 70% | 24 µM
17 | – | 6.75 µM | 16.2% | – | CC(=O)c1c(O)c(C(C)=O)c(O)c(C(c2ccco2)c2c(O)c(C(C)=O)c(O)c(C(C)=O)c2O)c1O | 15.1 µM | 73% | 61.2 µM
18 | – | – | – | – | Cc1cn([C@H]2C[C@H](N=[N+]=[N-])[C@@H](CO)O2)c(=O)[nH]c1=O [ZIDOVUDINE] | 5 µM | 89.75% | 24.1 µM
19 | – | – | – | – | CC(C)CC(=O)c1c(O)c(C(=O)CC(C)C)c(O)c(C(c2c(O)c(C(=O)CC(C)C)c(O)c(C(=O)CC(C)C)c2O)c2ccnc3ccccc23)c1O | 3.44 µM | 30.1% | –
20 | – | 0.28 µM | 4.61% | – | CC(C)CC(=O)c1c(O)c(C(=O)CC(C)C)c(O)c(C(c2ccccc2)c2c(O)c(C(=O)CC(C)C)c(O)c(C(=O)CC(C)C)c2O)c1O | 0.74 µM | 66.5% | 3.15 µM
21 | – | 6.06 µM | 13.4% | – | CC(=O)c1c(O)c(C(C)=O)c(O)c(C(c2ccc(N(C)C)cc2)c2c(O)c(C(C)=O)c(O)c(C(C)=O)c2O)c1O | 9.07 µM | 60.6% | 22.1 µM
22 | – | – | – | – | CC(C)C(=O)c1c(O)c(Cc2c(O)c(C(=O)C(C)C)c(O)c(C(=O)C(C)C)c2O)c(O)c(C(=O)C(C)C)c1O | 0.09 µM | 0% | –
23 | – | – | – | – | CC(C)CC(=O)c1c(O)c(Cc2c(O)c(C(=O)CC(C)C)c(O)c(C(=O)CC(C)C)c2O)c(O)c(C(=O)CC(C)C)c1O | 0.17 µM | 0% | –
